In ChEMBL document CHEMBL4819107, “Substituted N-(4-amino-2-chlorophenyl)-5-chloro-2-hydroxybenzamide analogues potently inhibit respiratory syncytial virus (RSV) replication and RSV infection-associated inflammatory responses” (Bioorg Med Chem, 2021):

Key:
A549 = experiment: Cytotoxicity against human A549 cells assessed as cell death at 10 uM incubated for 15 hrs by LDH assay; type: cell-based; conditions: a549, 15 h
Method in brief: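 A549 cells seeded at 1.5 × 10^4 cells/well. After 24 h, medium replaced with medium containing 10 μM compound and 2% FBS. At 15 h, cell damage read by luminescent LDH release assay. DMSO vehicle control; three biological replicates.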

[1] = system: Respiratory syncytial virus; experiment: Antiviral activity against RSV infected in human A549 cells assessed as reduction in viral titer at 10 uM incubated for 15 hrs by immunostaining analysis; type: functional
Method in brief: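 RSV long strain (propagated in HEp-2, sucrose-gradient purified) infected A549 cells at MOI 1 for 2 h. Inoculum removed, then compound at 10 μM for 15 h. Progeny virus titred by immunostaining in HEp-2 cells with biotin-conjugated goat anti-RSV antibody. Log reduction = log10 mean titer of vehicle-treated cells minus log10 mean titer with compound.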

Q: `O=C(Nc1ccc([N+](=O)[O-])cc1Cl)c1cc(Cl)ccc1O` [NICLOSAMIDE] was tested. Which Activity (A549) did it give?
A: 24%

Q: And the “log(activity)” value [1]?
A: 1.47
